Test results: ChEMBL document CHEMBL1795263, “Identification of 5-arylidene-4-thiazolidinone derivatives endowed with dual activity as aldose reductase inhibitors and antioxidant agents for the treatment of diabetic complications” (Eur J Med Chem, 2011)
pIC50: −log10 of the molar value. The source made the active and inactive calls. The rule behind the calls is not given here.

Key:
Brain = assay: Antioxidant activity against FeCl3/ascorbic acid-induced lipid peroxidation in rat brain homogenate at 100 uM by TBARS assay; format: functional, tissue-based
Outline: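 Fresh rat brain homogenised 10% (w/v) in phosphate buffer pH 7.4. Homogenate was incubated with 20 µM FeCl3 and 100 µM ascorbic acid (final) plus compound (100 uM) or α-tocopherol for 30 min at 37 °C. Thiobarbituric acid/HCl was added, then boiling, n-butanol extraction and A532 read. Values are nmol MDA/10 mg wet tissue from a tetramethoxypropane standard curve; mean ± S.E.M., ≥2 determinations in triplicate.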

[1] = target: Aldo-keto reductase family 1 member B1 (Bos taurus, UniProt P16116); assay: Inhibition of bovine lens ALR2; parameters: species or system Lens of camera-type eye
Outline: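 ALR2 was purified from bovine lens by DE-52 ion exchange and Matrex Orange A affinity chromatography (0.8 U/mg). Assay at 37 °C with 4.67 mM D,L-glyceraldehyde and 0.11 mM NADPH in 0.25 M sodium phosphate pH 6.8, 0.38 M ammonium sulfate and 0.5 mM EDTA, with 1% (v/v) DMSO. IC50 was fitted by nonlinear one-site competition on log dose-inhibition curves from ≥7 concentrations; 95% confidence limits given.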

[2] = target: Aldo-keto reductase family 1 member B1 (Bos taurus) (UniProt P16116); assay: Inhibition of bovine lens ALR2 at 25 uM; conditions: Lens of camera-type eye

| Structure (SMILES) | Activity (Brain) | pIC50 [1] | inhibition [2] |
| --- | --- | --- | --- |
| O=C(O)CN1C(=O)S/C(=C\c2ccc(/C=C/c3ccccc3)cc2)C1=O | Active | 6.57 |  |
| O=C(O)CN1C(=O)S/C(=C\c2ccc(/C=C/c3ccc(C(F)(F)F)cc3)cc2)C1=O | Active | 5.90 |  |
| Cc1ccc(/C=C/C=C2\SC(=O)N(CC(=O)O)C2=O)cc1 | Active | 5.98 |  |
| O=C1NC(=O)/C(=C/c2ccc(/C=C/c3ccccc3)cc2)S1 |  |  | inactive |
| Cc1ccc(/C=C/c2ccc(/C=C3\SC(=O)N(CC(=O)O)C3=O)cc2)cc1 | Active | 6.46 |  |
| COc1ccc(/C=C/c2ccc(/C=C3\SC(=O)NC3=O)cc2)cc1 |  |  | inactive |
| COc1ccc(/C=C/C=C2\SC(=O)N(CC(=O)O)C2=O)cc1 | Active | 6.07 |  |
| O=C1NC(=O)/C(=C/C=C/c2ccc(C(F)(F)F)cc2)S1 |  |  | 65% |
| O=C1NC(=O)/C(=C/c2ccc(/C=C/c3ccc(C(F)(F)F)cc3)cc2)S1 |  |  | 29% |
| O=C(O)CN1C(=O)/C(=C\c2ccc(OCc3ccccc3)cc2)S/C1=N\c1ccccc1 |  | 5.31 |  |
| O=C(O)CN1C(=O)/C(=C\c2ccc(Oc3ccccc3)cc2)S/C1=N\c1ccccc1 |  | 5.36 |  |
| Cc1ccc(/C=C/c2ccc(/C=C3\SC(=O)NC3=O)cc2)cc1 |  |  | 39% |
| COc1ccc(/C=C/c2ccc(/C=C3\SC(=O)N(CC(=O)O)C3=O)cc2)cc1 | Active | 6.60 |  |
| O=C(O)CN1C(=O)S/C(=C\C=C\c2ccccc2)C1=O | Active | 5.88 |  |
| COc1ccc(/C=C/C=C2/SC(=O)NC2=O)cc1 |  |  | 51% |
| Cc1ccc(/C=C/C=C2/SC(=O)NC2=O)cc1 |  |  | 46% |
| O=C1NC(=O)/C(=C\C=C\c2ccccc2)S1 |  |  | 31% |
| O=C(O)CN1C(=O)S/C(=C\C=C\c2ccc(C(F)(F)F)cc2)C1=O | Active | 6.52 |  |
| O=C(O)CN1C(=O)/C(=C\c2ccc3ccccc3c2)S/C1=N\c1ccccc1 |  | 5.57 |  |
| O=C(O)CN1C(=O)S/C(=C\c2ccc(Oc3ccccc3)cc2)C1=O |  | 7.15 |  |
